Most compounds without a hit are left out; they make up all but 3% or so of the library.
H9c2 protect = cardioprotection against H2O2-induced cell death, primary screen, uHTS, H9c2 cells, ATPLite luminescence. H9c2 cardiomyocytes, H2O2 injury protection, 2 h. protection from H2O2 cell death, % at 20 µM. 360,000 tested, 0.63% active. AID 588492, 2011;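 active means compounds giving at least 50% protection of heart cells from peroxide-induced death in the single-dose screen, raw or plate-pattern-corrected value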;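 further: 0% = DMSO wells with peroxide and 100% = DMSO wells without peroxide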
Exocytosis inh = LAMP-1 surface exposure blockers, TALL-104 cells – cell-based, flow cytometry, MLPCN library, primary screen | inhibition, % at 10 µM | 360,000 tested, 0.66% active | TALL-104 LAMP-1 surface exposure; cells stimulated with thapsigargin and PMA;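 active means inhibition above about 55%, limit read from the data; inconclusive means no clear call, values can overlap the other calls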
HNF4A DNA FP = change in binding of human HNF4A to DNA, primary screen, biochemical, fluorescence polarization, FITC-DNA | Hepatocyte nuclear factor 4-alpha (Homo sapiens), P41235 | 360,000 tested, 0.3% active | activity change, % at 10 µM | 1 h | AID 1224865, 2016; in the data active means activity change above about 30%, passing the limit was not always enough
Target sequence (P41235 whole entry, looked up): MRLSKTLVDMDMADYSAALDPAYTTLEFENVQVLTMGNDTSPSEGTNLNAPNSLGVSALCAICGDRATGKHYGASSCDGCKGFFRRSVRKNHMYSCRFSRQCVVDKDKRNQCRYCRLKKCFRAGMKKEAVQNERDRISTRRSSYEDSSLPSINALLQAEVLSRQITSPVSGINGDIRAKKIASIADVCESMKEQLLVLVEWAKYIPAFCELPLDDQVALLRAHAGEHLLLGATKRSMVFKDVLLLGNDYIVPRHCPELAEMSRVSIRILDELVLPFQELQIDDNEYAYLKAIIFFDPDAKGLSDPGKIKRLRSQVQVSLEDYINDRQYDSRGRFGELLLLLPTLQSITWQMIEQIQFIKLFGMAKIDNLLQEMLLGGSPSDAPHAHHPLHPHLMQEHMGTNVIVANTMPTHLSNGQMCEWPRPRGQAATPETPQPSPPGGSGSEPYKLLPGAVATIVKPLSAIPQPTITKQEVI
SENP1 inh = human SENP1 catalytic domain inhibitors, primary screen, biochemical, FRET, uHTS. recombinant SENP1 catalytic domain, CyPet-SUMO1-YPet FRET cleavage. inhibition, % at 10 µM. AID 624204, 2012. Sentrin-specific protease 1 (Homo sapiens), Q9P0U3. 360,000 tested, 0.21% active;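 active means inhibition at least 30% at 10 µM, raw YFP signal under a set limit, fluorescence ratio 0.5 to 1.5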;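 further: 0% = enzyme with DMSO and 100% = no enzyme wells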
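system = hSENP1 catalytic domain, recombinant | reagent = SFCypet-SUMO1-SFYpet substrate at 25 nM | doses = one dose per compound, 10 µM, 0.5% DMSO | incubation = enzyme reaction for 50 min at room temperature, dark | measured by = FRET, CFP and YFP emission | controls = no-enzyme low, enzyme-DMSO high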
Myeloid diff MLP = induction of myeloid progenitor differentiation, primary screen, cell-based, flow cytometry, MLPCN library. ER-HoxA9 myeloid progenitors, lysozyme-GFP differentiation. calls only at 10 µM. 360,000 tested, 1% active. AID 624256, 2012;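 active means normalized GFP-positive differentiation at or above the plate's own cutoff, the solvent-only control mean plus 3 SD; inconclusive means no clear call, values can overlap the other calls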;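 further: cells exposed to compound for four days before flow analysis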
DSG3 Ab inh = inhibitors of pemphigus antibody binding to DSG3, primary screen, biochemical, bead-based, flow cytometry, scFv-GFP. DSG3-coupled beads, scFv-anti-DSG3-GFP binding; active compounds read low. binding (percent of control), % at 10 µM. 310,000 tested, 0.48% active. AID 588358, 2011;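 active means binding more than 3 SD below its plate's average and above zero; inconclusive means below that plate limit but binding exactly zero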;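 further: hits lower antibody fragment binding to DSG3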
Myeloid diff CP1 = inducers of myeloid progenitor differentiation, confirmation, cell-based, GFP/Mac1 flow cytometry, cherry pick 01; calls only; shares compounds with Myeloid diff MLP; 2,300 tested, 2% active; ER-HoxA9 myeloid progenitors, GFP/Mac1 double-positive flow;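 active means share of green or green-and-red cells above 9 and 9% in run 1 or 4 and 3% in run 2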
GFP autofluor = counter-screen for myeloid differentiation promoters: compound fluorescence | shares compounds with Myeloid diff MLP | ER-HoxA9 myeloid progenitors, no estrogen, GFP autofluorescence flow cytometry; vehicle wells 0%, positive control 100% | fluorescence response, % (concentration not given with the values) | 2,300 tested, 7.4% active;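 active means over 5% cells positive for green fluorescent reporter, or over 2% positive for both it and APC stain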;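 further: range taken on the double positive population between DMSO and positive control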
Starred values were filed as active, the others as inactive; i = inactive; u = inconclusive; x = no result shown; + = active, no number.

SMILES	H9c2 protect	Exocytosis inh	HNF4A DNA FP	SENP1 inh	Myeloid diff MLP	DSG3 Ab inh	Myeloid diff CP1	GFP autofluor
O=C1c2cc(Br)ccc2OC2C=CC=CC12 (centres undefined)	-5	-4	1	1	i	105	x	x
Cc1nc(C)c(/C(O)=C/c2nc3ccccc3oc2=O)s1	-16	-9	4	3	+	103	i	0
O=C(OC1Cn2c(=O)ccc(=O)n2C1)c1ccccc1	3	2	5	2	i	100	x	x
OCC[C@@H]1C[C@H](O)[C@@H](O)[C@]2(Cc3ccccc3O2)O1	2	-4	-1	4	i	95	x	x
CN(C)c1ccc(NC(=O)CN2CCC(O)(c3ccccc3)CC2)cc1	6	0	-2	2	i	x	i	0
COc1cc(/C=C2\SC(=O)N(CC(=O)Nc3ccccc3F)C2=O)cc(Cl)c1O	2	5	3	-25	i	121	i	0
Nc1c(C(=O)NCc2ccccc2)c2nc3ccccc3nc2n1CCCN1CCOCC1	38	42	4	-21	i	98	x	x
Cc1ccccc1-n1nc(-c2cccnc2)cc1C(=O)NN	2	-3	1	1	i	89	x	x
N#CC(c1nc2ccccc2nc1OCCO)S(=O)(=O)c1ccccc1 (centres undefined)	-2	0	3	-33	i	96	x	x
CN1CCc2cc(Cl)c(O)cc2[C@@H](c2ccccc2)C1	24	-1	2	0	i	117	x	x
C=CCn1c(SCC#N)nc2sc(CC)cc2c1=O	-10	2	-2	-1	i	113	x	x
O=C(NCCOc1cccnc1)C1CCC(=O)N(Cc2ccccc2F)C1 (centres undefined)	1	-3	-3	0	i	115	x	x
CC(C)(C)[C@@H]1C=C(C(=O)O)[C@H](c2ccc(Cl)cc2)N1S(=O)(=O)c1ccccc1	-3	0	3	-1	+	110	i	3
CC(=O)Nc1cccc(NC(=O)c2cc(-c3ccccn3)nc3ccc(Cl)cc23)c1	-4	3	4	-12	i	113	x	x
C=CCn1c(N2CCN(c3ccc(OC)cc3)CC2)nc2c1c(=O)[nH]c(=O)n2C	-3	-3	-2	3	i	-12*	i	0
CCN1/C(=C\C=C(C(C)=O)C(C)=O)Sc2ccccc21	-2	0	192	-25	i	101	x	x
CCOc1ccccc1Nc1nc2ccc(C)cc2n2cnnc12	3	-11	4	-17	+	105	+	0
C[C@@H]1CN([C@@H](C)CO)C(=O)CCCn2nncc2CO[C@@H]1CN(C)C(=O)Nc1cccc(Oc2ccccn2)c1	-5	-1	-5	1	i	105	i	0
CC1=C(C)/C(=N/OC(=O)c2cccc([N+](=O)[O-])c2)C=CC1=O	-10	-1	0	-1	i	x	x	x
Cc1c(C(=O)N2CCN(c3ccccc3)CC2)sc2ncnc(N3CCN(c4ccccn4)CC3)c12	16	-21	-1	-2	+	98	i	0
COc1ccccc1N1C(=O)CC(Sc2nccc(C)n2)C1=O (centres undefined)	6	-3	-5	2	i	98	x	x
C=CCSc1ncnc2c1oc1nc3c(cc12)COC(C)(C)C3	10	-16	2	-3	i	107	x	x
CCC(C(=O)Nc1sc(C(N)=O)c(C)c1C(=O)OC)c1ccccc1 (centres undefined)	1	31	4	-3	i	106	i	0
CCOc1ccccc1C(C(=O)NC1CCCC1)N(C(=O)c1csnn1)C1CC1 (centres undefined)	4	0	3	1	i	96	x	x
Cn1c(=O)c(=O)n(C)c2cc(S(=O)(=O)NCCOc3ccccc3Cl)ccc21	-5	0	0	3	i	104	x	x
SMILES	H9c2 protect	Exocytosis inh	HNF4A DNA FP	SENP1 inh	Myeloid diff MLP	DSG3 Ab inh	Myeloid diff CP1	GFP autofluor
CCOc1ccccc1CN(Cc1ccco1)S(=O)(=O)c1ccc(-n2cnnn2)c(OC)c1	12	13	3	1	+	96	i	0
CC1(C)C(C=C(Cl)Cl)C1C(=O)Nc1ccc(S(=O)(=O)Nc2ncccn2)cc1 (centres undefined)	0	-5	0	2	i	100	x	x
CCOC(=O)N1CCC(N2CCN(S(=O)(=O)c3ccc(C)cc3)CC2)CC1	-2	1	-1	1	i	98	x	x
COc1ccc(OC)c(-c2csc(NC(=O)Cc3cccs3)n2)c1	-4	-6	3	-3	+	101	i	0
COc1ccc(NC(=O)CCCc2ccccc2)cc1OC	4	-7	1	1	i	125	x	x
CSc1ccccc1NC(=O)CN1CCN(Cc2ccccc2)CC1	-2	2	5	1	i	112	x	x
O=C(c1ccccc1)c1ccc(C(=O)N2CCN(c3ccccc3Cl)CC2)cc1	-7	-3	1	3	i	103	i	0
Cc1cc(/C=C(\C#N)C(=O)O)c(C)n1CC(C)C	-8	-2	7	1	+	90	i	1
CCN(CC)P(=O)(Nc1ccc(C)cc1Br)c1ccc(N(C)C)cc1NC(=O)c1ccco1 (centres undefined)	-4	-6	2	-6	i	104	x	x
COc1ccc(S(=O)(=O)N2CCCCC2)cc1NC(=O)c1ccc([N+](=O)[O-])o1	-24	15	-1	1	i	122	x	x
O=C(Nc1ccc(Nc2ccccc2)cc1)C(Cl)(Cl)Cl	-1	2	-5	3	i	100	x	x
Cc1cc(NC(=O)Nc2cccc(C)c2C)no1	1	-4	2	1	i	98	x	x
